An excerpt weighted towards active compounds, which were near 1.3% of everything screened.
sdo1 growth: sdo1-depleted yeast growth rescue; S. cerevisiae sdo1-depleted JHY4D growth rescue, OD600 30 h; hits give high values; pdr5 snq2 efflux-pump mutant strain; z-score at 10 µM; actives 0.21% (n = 140,000); AID 817;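 active = z-score above 3 at both the 24 hr and the 30 hr optical density reads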;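 note: z-score against mean and SD of all compound wells on the same plate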
HMGR II inh: blocks class II HMG-CoA reductase of Enterococcus faecalis; purified E. faecalis HMGR, NADPH absorbance 340 nm kinetic; actives 0.41% (n = 190,000); inhibition, % at 10 µM;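 active = inhibition above a set limit, the median over all tested compounds plus 3 SD, cut at about 9.5% in these data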;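 note: enzyme runs in reverse so mevalonate oxidation gives rising NADPH absorbance; 0% = complete reaction with DMSO and 100% = background rate lacking mevalonate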
Yeast lifespan up: extends the lifespan of yeast. inhibition of the nicotinamide effect, % at 10 µM. actives 0.68% (n = 130,000). S. cerevisiae growth with nicotinamide, OD615; deaD strain in restrictive glucose medium;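 active = inhibition above a set limit, placed 3 SD over the median of all compounds, cut at about 26% in these data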;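 note: 0% = nicotinamide-treated wells and 100% = cells grown without nicotinamide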
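Buffer or medium: CSMM-D glucose medium, restrictive; test system: modified budding yeast, DeaD strain; compound: single dose 10 µM compound, 0.25% DMSO; schedule: culture preincubation 4 h, compound exposure 48 h, both 30 °C; detection: optical density (absorbance) at 615 nm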
Yeast growth inh: reduces growth of yeast BB579 in restrictive medium; S. cerevisiae BB579 growth, OD615, 48 h; inhibition, % at 10 µM; actives 0.51% (n = 140,000);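 active = inhibition above a set limit, 3 SD over the mean compound inhibition, cut at about 44% in these data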
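System: DeaD yeast strain BB579; buffer or medium: CSMM-D dextrose restrictive medium; technique: OD at 615 nm; schedule: 4 h cell preincubation, 48 h compound exposure, 30 °C humidified; doses: single 10 µM dose; controls: amphotericin B 10 µg/mL, positive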
* marks the source's active call; other numbers are inactive results; . = not tested or not shown.

SMILES	sdo1 growth	HMGR II inh	Yeast lifespan up	Yeast growth inh
COc1cc(NC(=O)c2cccc(C)c2)c(Cl)cc1[N+](=O)[O-]	0.12	-1	4	-49
CS(=O)(=O)c1nc(-c2ccccc2)cc(C(F)(F)F)n1	-1.3	-5	75*	-36
O=c1c2[nH]c3ccccc3c2ncn1Cc1ccco1	0.44	3	72*	-17
Cn1c(=O)c(C(=O)CCl)c(N)n(Cc2ccccc2)c1=O	0.04	3	9	-57
O=C(/C=C\Nc1ccc(Cl)cn1)c1ccc(Br)cc1	.	11*	.	.
CCc1ccc(/C=C2\Oc3cc(OS(C)(=O)=O)ccc3C2=O)cc1	-0.94	0	-3	-72
CS/C(=N\S(=O)(=O)c1ccc(Cl)cc1)c1ccccc1	0.03	-3	33	-49
CN(C)CCNS(=O)(=O)c1ccc(N2CCN(c3ccc(F)cc3)CC2)c([N+](=O)[O-])c1	-0.07	-5	-7	23
COc1ccc(CCN2C(=O)CC(NNC(=O)c3ccccc3Br)C2=O)cc1OC (centres undefined)	0.31	2	2	-9
C/C(=N/NC(=O)CNS(=O)(=O)c1ccc(C)cc1)c1cccc([N+](=O)[O-])c1	.	0	.	.
Nc1nonc1-n1nnc(C(=O)O)c1-c1cccs1	0.61	10*	-5	-74
S=C1NCCc2ccc(Cl)cc2C1c1ccccc1 (centres undefined)	-1.7	17*	.	-31
COC(=O)c1ccc(C(=O)OC)c(NC(=O)CSc2cccc[n+]2[O-])c1	1.5	2	-29	99*
Cc1ccc(-c2cc(-c3ccccc3Cl)[nH]n2)c(O)c1	-2.7	1	-19	92*
CC(=O)[C@H]1[C@@H]2C(=O)N(c3cccc(Cl)c3)C(=O)[C@@H]2[C@H]2c3ccccc3C=CN21	0.15	-4	-9	-48
Cc1ccc(NC(=O)C(=O)NCCN2CCN(C(=S)Nc3ccccc3)CC2)cc1	-0.59	-5	-4	-3
CCCOC(=O)c1ccc(Oc2cn[nH]c2-c2ccc(OCC)cc2O)cc1	-1.9	-1	-26	64*
O=C(Cn1nnc(-c2ccccc2)n1)N/N=C/c1ccco1	.	-6	.	.
CCOc1ccc(NC(=O)C(C)NS(=O)(=O)c2ccc(NC(C)=O)cc2)cc1 (centres undefined)	.	-4	.	.
CC[n+]1c(/C=C2\C=C(C)CC(C)C2)sc2ccccc21 (centres undefined)	-0.95	-2	27*	-28
O=C(c1ccc(F)cc1)N1CCCC(c2ccccc2)C1 (centres undefined)	.	13*	.	.
O=C(CCN1CCCCCC1)Nc1ccc(F)c(F)c1	0.2	-5	-4	-37
CC1(C)Cc2c(C#N)c(NCc3ccco3)nc(-c3ccco3)c2CO1	-0.68	12*	-1	-36
Cc1cccc(OCCC(=O)Nc2ccc(F)c(Cl)c2)c1	-0.9	0	-8	1
O=C(CCN1C(=O)C2CCCCC2C1=O)Nc1ccc(F)c(F)c1F (centres undefined)	.	-2	.	.
SMILES	sdo1 growth	HMGR II inh	Yeast lifespan up	Yeast growth inh
O=C(CN1C2=NCCCN2c2ccccc21)c1ccc([N+](=O)[O-])cc1	.	-7	.	.
CCOC(=O)CSc1nc(C)c2cc(OC)ccc2n1	-0.02	-2	-20	-55
Cc1cc(C)cc(C(=O)NCC(=O)OCC(=O)Nc2cccnc2Cl)c1	.	4	.	.
Cc1cccc(C)c1NC(=O)CN1C(=O)NC(C)(CCc2ccccc2)C1=O (centres undefined)	.	13*	.	.
Cc1ccc(NC(=S)N2CCN(S(=O)(=O)c3c(F)cccc3F)CC2)cc1C	.	0	.	.
Cc1ccnc(N/N=C/c2ccccc2)n1	0.85	-1	-6	14
CCCc1[nH][nH]c(=O)c1C(c1cccc(Cl)c1)C(C#N)C#N (centres undefined)	-0.46	5	17	-58
C=CCNC(=S)N1CCN(CCN=CC2=C(O)CC(c3cccs3)CC2=O)CC1 (centres undefined)	-0.29	-3	9	-12
O=C(NNc1ccc(Cl)nn1)c1ccc(Cl)cc1	0.85	-3	6	-5
Cc1cc(=O)[nH]c(SCC(=O)N2CCN(S(=O)(=O)c3ccccc3)C2)n1	.	1	.	.
NC1=NC(=O)/C(=C/c2cccs2)S1	1.4	-5	-14	8
O=C(O)Cc1cc(I)c(Oc2ccc(O)c(I)c2)c(I)c1	-0.83	1	31*	66*
O=C(COc1ccc([N+](=O)[O-])cc1)Nc1ccccc1N1CCCC1	.	-3	.	.
O=C(Cn1cnc2c(oc3ccccc32)c1=O)c1ccccc1	-1.5	3	-4	-40
COC(=O)C1=C(C(=O)OC)C(c2cc(Br)ccc2O)c2sc(=O)[nH]c2S1 (centres undefined)	-0.8	-3	61*	-16
Cc1ccc(-n2c(C)cc(C(=O)COC(=O)C3=NNC(=O)CC3)c2C)cc1	-0.11	0	-3	-19
CCOC(=O)C1CC2CC(C1)CN(C(=O)C1CCCCC1)C2 (centres undefined)	.	-5	.	.
Cc1ccc(-n2c(C)cc(C(=O)COC(=O)c3ccc[nH]c3=O)c2C)cc1C	-0.91	1	-12	99*
CCCCC(=O)Nc1nnc(C2=COCCO2)o1	.	18*	.	.
COc1ccc(N(C(=O)C(C)C)S(=O)(=O)c2ccc(Cl)cc2)cc1	-0.48	-1	51*	-50
CCOc1ccc(-c2[nH]ncc2Oc2cccc(OC)c2)c(O)c1	-2.6	-1	-24	86*
Cc1ccc(/C(O)=C2\C(=O)C(=O)N(c3cc(C)on3)C2c2cccc(Br)c2)cc1 (centres undefined)	2.1	-1	27*	7
COc1ccc(S(=O)(=O)n2oc(=O)cc2-c2ccccc2)cc1	-0.87	-2	32	21
Cc1cc(C)cc(NC(=O)CN2CCC(NC(=O)Cc3ccccc3)CC2)c1	0.63	-1	27*	-5
O=C(Oc1ccc(Cl)c2cccnc12)c1cccc([N+](=O)[O-])c1	-1.6	-1	-1	-2
SMILES	sdo1 growth	HMGR II inh	Yeast lifespan up	Yeast growth inh
c1ccc2nc3c(nc2c1)[nH]c1ccccc13	-0.84	0	.	77*
CCCCC[C@H](O)/C=C/[C@@H]1[C@@H](C/C=C\CCCC(=O)O)[C@H]2CO[C@@H]1C2	0.17	11*	14	-57
C=CCOc1ccc(C2N3CC4(CC)CN2CC(CC)(C3)C4=O)cc1 (centres undefined)	-0.8	0	7	-29
NC1=NC(=O)S/C1=C\c1ccc(F)cc1	.	24*	.	.
CCN1C(=O)/C(=C\N(C)C)c2ccccc21	0.06	11*	.	-19
COc1ccc(CCn2c(C(C)C)nc3c(c(=O)c4ccccc4n3C)c2=O)cc1	-1.4	5	27*	-34
CCOC(=O)c1cc(-c2ccc(OC)cc2)n(CCC(=O)NC2CCN(Cc3ccccc3)CC2)c1C	.	10*	.	.
COc1cccc(N2CC(=O)N(c3cccc(OC)c3)CC2=O)c1	.	9.7*	.	.
COc1ccc(/C=C(\C#N)C(=O)N2CCOCC2)cc1Br	0.22	-3	48*	-14
O=C(OCC(=O)c1c[nH]c2ccccc12)c1cc(Br)ccc1O	.	-2	.	.
COc1ccccc1/C=C(/NC(=O)c1ccc(Cl)cc1Cl)C(=O)O	.	-2	.	.
CN(C)c1ccc(N/C(N)=N/c2nc(C(F)(F)F)cc(C(F)(F)F)n2)cc1	.	-11	.	.
CCOc1ccc(NC(=S)N2CCc3cc(OC)c(OC)cc3C2COc2ccc3c(C)cc(=O)oc3c2)cc1 (centres undefined)	0.8	1	5	-24

Source: PubChem BioAssay
